Read-outs that look alike come from different tables or passages of the source. Each block holds one compound with its values, some of them ahead of it.
What was measured:
[1] = assay type: in vivo, rabbit
[2] = GLP toxicology study, ophthalmic findings and ERG in dogs; assay type: in vivo, dog
[3] = GLP toxicology study, ophthalmic findings in rats; assay type: in vivo, rat; conditions: oral administration, 1 month, 3 months, 6 months
rodent factor D = conditions: stated in discussion, no reference given; cited from earlier work
[4] = assay type: in vivo, rabbit; remark: listed apart in the source
[5] = pigmented rats, single oral dose 10 mg/kg; cited from earlier work
[6] = system: choroidal neovascularization; conditions: mice, cited from earlier work
[7] = assay type: in vivo, rat; conditions: single oral dose 20 mg/kg
Summary of the method: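 Male pigmented Long–Evans rats (n = 10) got a single oral dose of 20 mg/kg [14C]-labelled test compound in PEG 400:saline:DMSO 60:36.3:3.7 (v:v:v), prepared on the day of dosing. Frozen carcasses were cut into ~40 μm sagittal sections and imaged at 50 μm resolution. Densitometry gave μg equivalents/g, and tissue t1/2 came from noncompartmental analysis.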

[8] = assay type: in vivo, rat; conditions: albino rats, single oral dose 20 mg/kg, whole-body autoradiography
Summary of the method: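 Male albino Wistar Han rats (n = 3) got a single oral dose of 20 mg/kg [14C]-labelled test compound. It was suspended on the day of dosing in PEG 400:saline:DMSO 60:36.3:3.7 (v:v:v). Carcasses were frozen in hexane/dry ice, stored at or below −20°C, and cut into ~40 μm sagittal sections. Imaging was at 50 μm resolution. Radioactivity was quantified by image densitometry as μg equivalents/g.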

- AUClast ([1]; NZW rabbit, single oral dose 15 mg/kg, choroid/BrM/RPE, mean): 1010 ng·h/g
- AUClast ([1]; NZW rabbit, single oral dose 15 mg/kg, neural retina, mean): 665 ng·h/g
- MRT last ([1]; New Zealand White, rabbit, choroid/BrM/RPE, po, 15 mg/kg): 5.87 h
- Cmax ([1]; New Zealand White, rabbit, choroid/BrM/RPE, po, 15 mg/kg, NZW rabbit, single oral dose 15 mg/kg, mean): 172 ng/g
- MRT last ([1]; New Zealand White, rabbit, neural retina, po, 15 mg/kg): 1.49 h
- Cmax ([1]; New Zealand White, rabbit, neural retina, po, 15 mg/kg, NZW rabbit, single oral dose 15 mg/kg, mean): 200 ng/g
- MRT last ([1]; New Zealand White, rabbit, plasma, po, 15 mg/kg): 4.01 h
- AUC(0-t) ([1]; New Zealand White, rabbit, plasma, po, 15 mg/kg, AUClast, NZW rabbit, single oral dose 15 mg/kg, mean): 1430 ng·h/mL
- Cmax ([1]; New Zealand White, rabbit, plasma, po, 15 mg/kg, NZW rabbit, single oral dose 15 mg/kg, mean): 310 ng/mL
- AUClast ([4]; DB rabbit, single oral dose 15 mg/kg, choroid/BrM/RPE, mean): 37,400 h·ng/g
- AUClast ([4]; DB rabbit, single oral dose 15 mg/kg, neural retina, mean): 998 ng·h/g
- MRTlast ([4]; DB rabbit, single oral dose 15 mg/kg, neural retina, mean, 15 mg/kg): 7.83 h
- dose-exposure relationship, plasma and neural retina ([4]; DB rabbits, 7.5, 15 and 50 mg/kg/dose twice daily for 15 days (data not shown)): approximate dose linearity
- time through which exposure was detected in plasma after the last dose ([4]; DB rabbits, 7.5, 15 and 50 mg/kg/dose twice daily for 15 days, plasma): 24 h
- dose-exposure relationship, choroid/BrM/RPE ([4]; DB rabbits, between 15 and 50 mg/kg/dose twice daily for 15 days (data not shown)): less-than-dose proportionality
- Cmax ([4]; Dutch Belted, rabbit, choroid/BrM/RPE, po, 15 mg/kg, DB rabbit, single oral dose 15 mg/kg, mean): 917 ng/g
- MRT last ([4]; Dutch Belted, rabbit, choroid/BrM/RPE, po, 15 mg/kg, MRTlast, DB rabbit, single oral dose 15 mg/kg, mean): 49.7 h
- Cmax ([4]; Dutch Belted, rabbit, neural retina, po, 15 mg/kg, DB rabbit, single oral dose 15 mg/kg, mean): 145 ng/g
Compound: CC(=O)c1nn(CC(=O)N2C[C@H](F)C[C@H]2C(=O)Nc2cccc(Br)n2)c2ccc(-c3cnc(C)nc3)cc12 [Danicopan]
- clinical or histopathological ophthalmic findings ([2]; oral administration, 14 days, 3 months, 9 months, GLP): no clinical or histopathological ophthalmic findings
- electroretinography (ERG) abnormalities ([2]; week 38, compared to pretreatment ERG): no abnormalities were detected
- clinical or histopathological ophthalmic findings [3]: no clinical or histopathological ophthalmic findings
- inhibitory effect on rodent factor D (rodent factor D): lack of an inhibitory effect

Compound: Cc1ccc(Nc2nccc(N(C)c3ccc4c(C)n(C)nc4c3)n2)cc1S(N)(=O)=O [Pazopanib]
- time detected in melanin-containing tissues including the uveal tract [5]: up to 35 days
- plasma levels ([6]; 3 days after a single loading dose 10 mg/kg): undetectable
- choroidal neovascularization lesion size ([6]; single loading dose 10 mg/kg, up to 2 weeks after choroidal neovascularization induction): significantly reduced

- time postdose at which radioactivity remained quantifiable in uveal tract ([7]; pigmented rats, uveal tract (28 days)): 672 h
- radioactivity in most tissues at 24 hours postdose ([7]; pigmented rats, whole-body autoradiography): nonquantifiable
- radioactivity in plasma and whole blood ([7]; after 8 hours postdose): undetectable
- radioactivity in most tissues at 24 hours postdose [8]: nonquantifiable
Compound: [^14C]-danicopan

Reference: paper PMC9624268 (Translational Vision Science & Technology, 2022)
